A value given as a limit tells only on which side of the number the result lay.

In one assay the target is T1, Galactofuranosyltransferase GlfT2 (Mycobacterium tuberculosis) (UniProt O53585).
T1 sequence (whole entry): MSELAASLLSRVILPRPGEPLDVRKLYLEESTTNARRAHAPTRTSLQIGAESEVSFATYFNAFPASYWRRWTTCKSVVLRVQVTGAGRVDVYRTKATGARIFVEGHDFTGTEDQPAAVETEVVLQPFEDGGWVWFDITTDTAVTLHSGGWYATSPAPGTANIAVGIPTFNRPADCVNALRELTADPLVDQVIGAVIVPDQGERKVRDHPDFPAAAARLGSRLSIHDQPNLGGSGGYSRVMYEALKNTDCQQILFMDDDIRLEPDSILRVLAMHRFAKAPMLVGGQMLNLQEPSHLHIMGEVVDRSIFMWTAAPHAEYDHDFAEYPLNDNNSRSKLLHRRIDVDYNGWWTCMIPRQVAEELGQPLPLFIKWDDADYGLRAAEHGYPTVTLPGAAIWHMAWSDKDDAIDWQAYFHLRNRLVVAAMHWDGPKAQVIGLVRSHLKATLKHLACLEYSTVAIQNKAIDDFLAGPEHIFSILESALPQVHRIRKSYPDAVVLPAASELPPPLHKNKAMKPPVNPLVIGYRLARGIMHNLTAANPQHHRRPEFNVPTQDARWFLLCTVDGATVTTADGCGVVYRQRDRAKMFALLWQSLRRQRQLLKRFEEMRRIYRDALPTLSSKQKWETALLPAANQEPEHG
The experiment in a line: Inhibition of Mycobacterium tuberculosis GIFT2 at 2 mM at pH7.6 by spectrophotometric assay. Summed up:
(§1)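 Coupled PK/LDH spectrophotometric assay of GlfT2. Mix contained 100 mM MOPS pH 7.6, 50 mM KCl, 20 mM MgCl2, 1.1 mM NADH, 3.5 mM PEP, 3.75 U PK and 16.8 U LDH, with β-D-Galf-(1→5)-β-D-Galf-(1→6)-β-D-Galf-octyl as acceptor. Diluted GlfT2 was added to start the reaction at 37 °C, with A340 read every 10–15 s. Closest duplicate velocities were blank-corrected and expressed as % of mean control.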
In turn, `O=C1CCN([C@@H]2O[C@H](CNC(=O)[C@H](Cc3c[nH]c4ccccc34)NC(=O)C[C@H]3O[C@@H](CO)[C@H](O)[C@H]3O)[C@@H](O)[C@H]2O)C(=O)N1` registered an inhibition of less than 10%.
`O=C(C[C@H]1O[C@@H](CO)[C@H](O)[C@H]1O)N[C@@H](Cc1cnc[nH]1)C(=O)NC[C@H]1O[C@@H](n2ccc(=O)[nH]c2=O)[C@H](O)[C@@H]1O` returned an inhibition of 37%.
`O=C(C[C@@H]1O[C@@H](CO)[C@H](O)[C@H]1O)N[C@@H](Cc1cnc[nH]1)C(=O)NC[C@H]1O[C@@H](n2ccc(=O)[nH]c2=O)[C@H](O)[C@@H]1O` displayed an inhibition of 14%.
Turning to `O=C(C[C@H]1O[C@@H](CO)[C@H](O)[C@H]1O)N[C@@H](Cc1c[nH]c2ccccc12)C(=O)NC[C@H]1O[C@@H](n2ccc(=O)[nH]c2=O)[C@H](O)[C@@H]1O`, the inhibition came to 30%.
`O=C1CCN([C@@H]2O[C@H](CNC(=O)[C@H](Cc3c[nH]c4ccccc34)NC(=O)C[C@@H]3O[C@@H](CO)[C@H](O)[C@H]3O)[C@@H](O)[C@H]2O)C(=O)N1` showed an inhibition of less than 10%.
Compound `O=C(C[C@@H]1O[C@@H](CO)[C@H](O)[C@H]1O)N[C@@H](Cc1c[nH]c2ccccc12)C(=O)NC[C@H]1O[C@@H](n2ccc(=O)[nH]c2=O)[C@H](O)[C@@H]1O` had an inhibition of less than 10%.
`O=C1CCN([C@@H]2O[C@H](CNC(=O)[C@H](Cc3cnc[nH]3)NC(=O)C[C@@H]3O[C@@H](CO)[C@H](O)[C@H]3O)[C@@H](O)[C@H]2O)C(=O)N1` displayed an inhibition of less than 10%.
Compound `O=C1CCN([C@@H]2O[C@H](CNC(=O)[C@H](Cc3cnc[nH]3)NC(=O)C[C@H]3O[C@@H](CO)[C@H](O)[C@H]3O)[C@@H](O)[C@H]2O)C(=O)N1` displayed an inhibition of less than 10%.

The target in the next assay is T1, Galactofuranosyltransferase GlfT2 (Mycobacterium tuberculosis). Briefly: Inhibition of Mycobacterium tuberculosis GIFT2 at 4 mM at pH7.6 by spectrophotometric assay. The method in brief:
as §1
`O=C1CCN([C@@H]2O[C@H](CNC(=O)[C@H](Cc3c[nH]c4ccccc34)NC(=O)C[C@H]3O[C@H](CO)[C@H](O)[C@H](O)[C@H]3O)[C@@H](O)[C@H]2O)C(=O)N1` gave an inhibition of 53%.
As for `NC(=O)CC[C@H](NC(=O)C[C@H]1O[C@H](CO)[C@H](O)[C@H](O)[C@H]1O)C(=O)NC[C@H]1O[C@@H](N2CCC(=O)NC2=O)[C@H](O)[C@@H]1O`, the inhibition is less than 10%.
With `NC(=O)CC[C@H](NC(=O)C[C@H]1O[C@H](CO)[C@H](O)[C@H](O)[C@H]1O)C(=O)NC[C@H]1O[C@@H](n2ccc(=O)[nH]c2=O)[C@H](O)[C@@H]1O`, the inhibition is less than 10%.
`O=C(C[C@H]1O[C@H](CO)[C@H](O)[C@H](O)[C@H]1O)N[C@@H](Cc1cnc[nH]1)C(=O)NC[C@H]1O[C@@H](n2ccc(=O)[nH]c2=O)[C@H](O)[C@@H]1O`: the inhibition was found to be 79%.
As for `O=C1CCN([C@@H]2O[C@H](CNC(=O)[C@H](Cc3cnc[nH]3)NC(=O)C[C@H]3O[C@H](CO)[C@H](O)[C@H](O)[C@H]3O)[C@@H](O)[C@H]2O)C(=O)N1`, the inhibition was found to be 18%.
`O=C(C[C@H]1O[C@H](CO)[C@H](O)[C@H](O)[C@H]1O)N[C@@H](Cc1c[nH]c2ccccc12)C(=O)NC[C@H]1O[C@@H](n2ccc(=O)[nH]c2=O)[C@H](O)[C@@H]1O` showed an inhibition of 75%.

For the next assay, the target named is T2, Galactofuranosyltransferase GlfT2 (Mycobacterium tuberculosis, UniProt O53585).
T2 sequence (O53585 whole entry): T1 sequence (whole entry)
Briefly: Inhibition of Mycobacterium tuberculosis GIFT2 at pH7.6 by spectrophotometric assay.
`O=C(C[C@H]1O[C@H](CO)[C@H](O)[C@H](O)[C@H]1O)N[C@@H](Cc1cnc[nH]1)C(=O)NC[C@H]1O[C@@H](n2ccc(=O)[nH]c2=O)[C@H](O)[C@@H]1O` yielded a 50% inhibitory concentration (IC50) of 332 µM.

The values above are taken from ChEMBL document CHEMBL1641436, “Synthesis of sugar-amino acid-nucleosides as potential glycosyltransferase inhibitors” (Bioorg Med Chem, 2011).
